Wnt bcat act = Wnt/beta-catenin pathway activation. Wnt/beta-catenin reporter cell assay, activator, plate reader. activation, % at 9.35 µM. hit rate 1.2% among 300,000; in the data active = activation above about 30%, passing the limit was not always enough;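 note: 0% = neutral control wells and 100% = positive control wells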
SR-BI DiI-HDL act = enhances SR-BI lipid uptake from DiI-HDL; CHO ldlA[mSR-BI] cells, DiI-HDL uptake fluorescence, 3 h; 100 = double the neutral-control signal; hit rate 0.096% among 320,000; activation, % at 12.5 µM;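 active = mean replicate activation of at least 60% and every replicate at or above 60%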;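 note: 0% = median plate neutral-control signal and 100% = twice that signal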
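Assay system: CHO ldlA[mSR-BI] cells, LDL receptor-null, SR-BI overexpressing; medium: Ham's F12 with 0.5% BSA, HEPES 25 mM, pH 7.4; also added: DiI-HDL 10 µg/mL; timing: 3 h uptake period with compound, 37 °C; signal: DiI fluorescence, bottom read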
SR-BI DiI inh = mouse SR-BI HDL lipid transfer inhibition | ldlA[mSR-BI] CHO cells, DiI-HDL uptake fluorescence, 3 h | inhibition, % at 12.5 µM | hit rate 0.96% among 320,000;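 active = mean replicate inhibition of at least 70% and a set share of replicates each scoring 70 or more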;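 note: 0% = median of neutral control wells and 100% = median of positive control wells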
Target sequence (Q61009 whole entry, looked up): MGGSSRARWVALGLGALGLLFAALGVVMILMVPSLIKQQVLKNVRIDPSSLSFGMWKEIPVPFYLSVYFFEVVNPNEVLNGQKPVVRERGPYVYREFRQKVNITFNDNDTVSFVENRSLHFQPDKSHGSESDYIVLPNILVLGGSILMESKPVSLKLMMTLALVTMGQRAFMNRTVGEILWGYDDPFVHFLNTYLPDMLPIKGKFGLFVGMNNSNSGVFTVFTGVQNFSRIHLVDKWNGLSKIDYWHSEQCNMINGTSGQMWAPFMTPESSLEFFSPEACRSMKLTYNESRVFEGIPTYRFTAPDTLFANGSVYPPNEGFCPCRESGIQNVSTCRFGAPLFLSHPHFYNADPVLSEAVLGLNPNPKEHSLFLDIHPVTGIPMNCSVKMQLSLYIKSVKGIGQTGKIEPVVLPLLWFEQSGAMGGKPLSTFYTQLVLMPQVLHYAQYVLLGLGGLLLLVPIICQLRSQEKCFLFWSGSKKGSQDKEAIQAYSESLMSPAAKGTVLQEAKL
MITF act = increases MITF-driven TRPM1 promoter luciferase signal; activation, % at 12.5 µM; SK-MEL-5 TRPM1-promoter luciferase, 24 h; % of positive control, neutral wells = 0; hit rate 0.75% among 300,000;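 active = mean activation of at least 80% with every replicate also reaching 80%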;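 note: 0% = neutral control wells and 100% = parthenolide positive control wells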
HSF-1 act = increases HSF-1 driven luciferase reporter signal; NIH3T3-HGL HSF-1 luciferase reporter, MG132, 8 h; 100% = twice DMSO control signal; activation, % at 9 µM; hit rate 1.7% among 300,000;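 active = mean replicate activation of at least 50% with a set share of replicates each reaching 50%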;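 note: 0% = median of the neutral control wells and 100% = twice that signal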
An asterisk follows results filed as active. An excerpt weighted towards active compounds, which were near 3.6% of everything screened.

For CCOC(=O)C1CCCN(C(=O)c2cc(C)oc2C)CC1 (stereo not given) the results were Wnt bcat act -6.9.
Screening COc1ccc(C2=CC(=O)N(Nc3ccccc3)C2=O)cc1 returned HSF-1 act 72.5*.
`O=C(Nc1ccccc1)c1cn2ccccc2n1` gave Wnt bcat act 16.5, SR-BI DiI-HDL act 23.8, SR-BI DiI inh -23.8, MITF act -1.6 and HSF-1 act 11.5.
For COc1cc(/C=N/Nc2nc3ccccc3s2)ccc1OC(=O)c1ccccc1F the results were Wnt bcat act 29.4, SR-BI DiI-HDL act -30.1, SR-BI DiI inh 30.1, MITF act 16.6 and HSF-1 act 84.7*.
C=C1CCC[C@]2(C)C[C@H]3OC(=O)C(CNCC(C)C)[C@H]3CC12 (stereo not given in full) was read as Wnt bcat act 1.5, SR-BI DiI-HDL act -2.6, SR-BI DiI inh 2.6, MITF act -3.7 and HSF-1 act 68.0*.
For COc1cc(OC)cc(-c2c(-c3cccs3)c3cc(-c4ccn[nH]4)ccc3n2C)c1 the results were Wnt bcat act -1.5, SR-BI DiI-HDL act -57.0, SR-BI DiI inh 57.0 and MITF act -18.3.
`NC(=S)c1ccc(OCCCc2ccccc2)cc1` gave Wnt bcat act 37.0*.
For COc1ccc(/C(N)=N/OC(=O)c2cccc([N+](=O)[O-])c2C)cc1OC the results were SR-BI DiI-HDL act -31.9, SR-BI DiI inh 31.9, MITF act 11.4 and HSF-1 act 9.8.
O=C(C[n+]1ccccc1)N/N=C/c1ccc(Br)cc1 was read as Wnt bcat act -2.1, SR-BI DiI-HDL act 29.2, SR-BI DiI inh -29.2 and MITF act -8.0.
`Cc1ccc(NC(=O)c2ccc(CSc3nnnn3C)cc2)cc1` gave SR-BI DiI-HDL act -44.4, SR-BI DiI inh 44.4, MITF act 97.1* and HSF-1 act 32.7.
CCc1cc(C(=O)N2CCN(S(=O)(=O)c3ccccc3F)CC2)sc1C was read as Wnt bcat act -2.7, SR-BI DiI-HDL act -11.2, SR-BI DiI inh 11.2 and MITF act -6.4.
CC(OC(=O)/C=C/c1ccc2ccccc2n1)C(=O)NCc1ccccc1 (stereo not given) was read as Wnt bcat act 15.2, SR-BI DiI-HDL act 13.8, SR-BI DiI inh -13.8, MITF act 15.4 and HSF-1 act 121.7*.
CN(CC(=O)Nc1cccc(F)c1)CC(=O)NC(c1ccccc1)c1ccccc1 was read as Wnt bcat act -2.0, SR-BI DiI-HDL act 5.7, SR-BI DiI inh -5.7 and MITF act 14.4.
`COC(=O)[C@@H](Cc1ccccc1)N[C@H](/C=C/c1ccccc1)[C@@H](O)Cc1ccccc1` gave Wnt bcat act 2.7.
`CCC(C)NC(=O)CSc1nnc(-c2cc(-c3ccc(C)cc3)nc3ccccc23)n1N` (stereo not given) gave SR-BI DiI-HDL act -86.5, SR-BI DiI inh 86.5*, MITF act 15.9 and HSF-1 act 2.6.
COC(=O)c1cc(NC(=O)CN(C)C2CCS(=O)(=O)C2)cc(C(=O)OC)c1 (stereo not given) was read as Wnt bcat act 1.4, SR-BI DiI-HDL act 9.4, SR-BI DiI inh -9.4 and MITF act 8.6.
For COc1ccc(Cl)cc1Cn1c(C)c(C(=O)NCc2cccc([N+](=O)[O-])c2)sc1=O the results were Wnt bcat act -7.3.
`CC(=O)Nc1ccc(CCCCc2ccc(NC(C)=O)cc2)cc1` gave Wnt bcat act -1.2, SR-BI DiI-HDL act -11.8, SR-BI DiI inh 11.8 and MITF act 6.9.
For O=C(/C=C/c1ccc2c(c1)OCO2)c1ccc[nH]1 the results were Wnt bcat act 42.4*, SR-BI DiI-HDL act -3.9, SR-BI DiI inh 3.9, MITF act 53.2 and HSF-1 act 62.3*.
Screening Cc1cccc(/N=C/c2sc3ccccc3c2O)n1 returned Wnt bcat act 46.0*, MITF act 27.4 and HSF-1 act 12.7.
For CC(=O)Nc1ccc(S(=O)(=O)N(C)c2ccccc2)cc1 the results were Wnt bcat act 0.8, SR-BI DiI-HDL act 6.2, SR-BI DiI inh -6.2, MITF act 3.1 and HSF-1 act -10.8.
For Cc1cnc(C(=O)OCC(=O)NCc2ccccc2)cn1 the results were Wnt bcat act -1.6, SR-BI DiI-HDL act 6.7, SR-BI DiI inh -6.7 and HSF-1 act 13.5.
Fc1ccc(-c2nc3c4ccccc4ccn3c2CC2CCCCC2)cc1 was read as Wnt bcat act 6.2.
CCC(=O)Nc1cccc(-c2nc3ccccc3o2)c1 was read as Wnt bcat act 17.1, SR-BI DiI-HDL act -33.3, SR-BI DiI inh 33.3, MITF act 15.7 and HSF-1 act -33.5.
For CC(C)c1ccc(-n2nnnc2SCc2nc(N)nc(N)n2)cc1 the results were Wnt bcat act -1.7.
For CCCCSc1nnc(C)c(=O)[nH]1 the results were Wnt bcat act 1.0, SR-BI DiI-HDL act 17.5, SR-BI DiI inh -17.5, MITF act -10.9 and HSF-1 act 3.9.
Cc1ccc(-c2nnc(-n3ncc(C#N)c3N)c3ccccc23)cc1C was read as Wnt bcat act -2.9, SR-BI DiI-HDL act -78.0, SR-BI DiI inh 78.0*, MITF act -4.8 and HSF-1 act 8.4.
For CC1CN(C(=S)Nc2ccccc2)C(C)CN1C=O (stereo not given) the results were Wnt bcat act -3.6, SR-BI DiI-HDL act 20.8, SR-BI DiI inh -20.8 and MITF act 0.7.
Fc1ccccc1-c1nc2nc3ccccc3nc2n1CC1CCCO1 (stereo not given) was read as Wnt bcat act 11.9, SR-BI DiI-HDL act 6.8, SR-BI DiI inh -6.8 and HSF-1 act 62.6*.
Screening COc1ccccc1-c1cc(C(F)(F)F)nc(S(C)(=O)=O)n1 returned SR-BI DiI-HDL act 33.2, SR-BI DiI inh -33.2, MITF act -90.5 and HSF-1 act 256.3*.
Screening c1ccc2cc(C3CCCCC3)ncc2c1 returned Wnt bcat act 25.2, SR-BI DiI-HDL act 15.5, SR-BI DiI inh -15.5 and MITF act 99.0*.
O=C(NC(=C(Cl)Cl)S(=O)(=O)c1ccc(Cl)cc1)c1ccccc1 was read as Wnt bcat act 7.4, SR-BI DiI-HDL act 26.9, SR-BI DiI inh -26.9, MITF act -36.4 and HSF-1 act 67.0*.
Screening CCc1ccc(OCC(=O)O/N=C(\N)c2ccccn2)cc1 returned Wnt bcat act 48.4* and HSF-1 act 63.6*.
`COc1ccc2c(c1)oc(=O)c1ccccc12` gave Wnt bcat act 9.8, SR-BI DiI-HDL act 35.9, SR-BI DiI inh -35.9 and HSF-1 act 2.2.
